Screens deposited in PubChem BioAssay by The Scripps Research Institute Molecular Screening Center.
The list is not random: actives were taken first. Their share in the collection is about 1.9%.
EBNA-1 inhibitor – EBNA-1 DNA-binding inhibitors, primary screen, biochemical, fluorescence polarization; 300,000 tested, 0.34% active; inhibition, % at 14.8 µM; AID 1950, 2009; in the data active = inhibition above about 28%
HCV NS3 hel inh – inhibitors of HCV NS3 helicase, primary screen, biochemical, Cy5 molecular beacon fluorescence | 290,000 tested, 0.56% active | AID 1800, 2009 | inhibition, % at 10.9 µM | NS3 helicase DNA unwinding | Hepatitis C virus NS3 helicase;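 active = inhibition above the mean of all tested compounds plus 3 SD, set per campaign, cut at about 35% in these data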;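 note: 0% = DMSO wells and 100% = thioflavine S control wells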
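Assay system: hepatitis C virus NS3 helicase domain fragment enzyme. Also added: annealed dual-labelled DNA beacon duplex, ATP-started. Timing: 1 h reaction at 25 °C, ATP-initiated. Technique: Cy5 fluorescence at 0 and 60 min, beacon hairpin quenching. Evaluation: % inhibition of unwinding. Replication: one well per compound.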
ZTA DNA inh – counter-screen for EBNA-1 inhibitors: inhibitors of Epstein-Barr virus ZTA | ZTA-DNA binding, fluorescence polarization | inhibition, % at 11 µM | 320,000 tested, 0.15% active | AID 2234; in the data active = inhibition above about 33%
Target sequence (P03206 whole entry, looked up): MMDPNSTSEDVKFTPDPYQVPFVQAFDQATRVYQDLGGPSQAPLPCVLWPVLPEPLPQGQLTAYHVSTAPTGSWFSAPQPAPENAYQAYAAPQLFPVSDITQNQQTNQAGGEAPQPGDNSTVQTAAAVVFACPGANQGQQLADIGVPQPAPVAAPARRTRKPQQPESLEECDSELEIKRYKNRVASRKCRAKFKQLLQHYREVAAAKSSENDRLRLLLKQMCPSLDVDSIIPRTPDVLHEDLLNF
HCV core dimer – inhibitors of HCV core protein dimerization, primary screen, biochemical, TR-FRET, high-throughput. TR-FRET GST/Flag-core106 dimerization, 1536-well. inhibition, % at 5 µM. 300,000 tested, 0.33% active. AID 1899, 2009;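 active = inhibition above the mean of all tested compounds plus 3 SD, set per screening campaign, cut at about 45% in these data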
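Assay system – GST-tagged and Flag-tagged HCV core protein residues 1-106 · Quantity – core106 proteins, GST 13.5 nM and Flag 17 nM · Benchmarks – unlabelled core106 and no-GST-core106 wells · Read-out basis – percent inhibition of core106 dimerization signal · Detection – time-resolved FRET, ex 340 nm, em 617 and 671 nm · Schedule – 4 h at 22.5 °C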
PP1 counter – PP1-alpha phosphatase inhibitors, primary screen, counter-screen for PP5 inhibitor project, biochemical, fluorescence, OMFP substrate, single point; Serine/threonine-protein phosphatase PP1-alpha catalytic subunit (Homo sapiens), P62136; inhibition, % at 6.7 µM; purified PP1alpha; 320,000 tested, 0.9% active;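 active = inhibition above the mean inhibition of all tested compounds plus 3 SD, computed separately for each screening campaign, cut at about 15% in these data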
Target sequence (P62136 whole entry, looked up): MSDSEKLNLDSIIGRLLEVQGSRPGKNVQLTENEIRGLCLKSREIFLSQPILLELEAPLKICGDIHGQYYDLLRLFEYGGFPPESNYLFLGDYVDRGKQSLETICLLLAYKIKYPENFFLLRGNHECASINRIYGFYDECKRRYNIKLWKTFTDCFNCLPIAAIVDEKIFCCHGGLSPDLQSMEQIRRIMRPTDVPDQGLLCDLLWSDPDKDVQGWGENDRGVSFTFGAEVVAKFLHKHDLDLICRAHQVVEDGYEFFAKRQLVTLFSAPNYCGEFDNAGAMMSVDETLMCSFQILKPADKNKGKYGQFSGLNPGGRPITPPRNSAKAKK
ZTA inh confirm – EBV Zta binding to ZRE DNA, inhibitors, confirmation, biochemical, fluorescence polarization, triplicate; shares compounds with ZTA DNA inh; inhibition, % at 11.1 µM; 320 tested, 30% active; AID 2361, 2010;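 active = mean inhibition across triplicate runs above the hit threshold derived for the original primary screen, cut at about 33% in these data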;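 note: 0% = Zta with DMSO and 100% = wells lacking Zta protein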
EBNA1 counter – EBNA-1 DNA-binding inhibition, counter-screen for ZTA inhibitor project, biochemical, fluorescence polarization. shares compounds with ZTA DNA inh. inhibition, % at 14.8 µM. 320 tested, under 10 active; call rule not given here
* marks the source's active call; other numbers are inactive results; nt = no result given.

SMILES	EBNA-1 inhibitor	HCV NS3 hel inh	ZTA DNA inh	HCV core dimer	PP1 counter	ZTA inh confirm	EBNA1 counter
CCN(CC)S(=O)(=O)c1ccc(C)c(NC(=O)CN2C(=O)NC3(CCCC3)C2=O)c1	-4.5	5.7	-8.5	-0.7	-0.4	nt	nt
Cc1cc(=O)n2c(C(=O)Nc3ccc(C)c(C)c3)c(C(=O)Nc3ccccc3)sc2n1	10.5	-4.6	53.2*	3.4	4.6	12.6	78.2*
O=C(Nc1ccc2c(c1)CCCN2C(=O)c1cccs1)c1c(F)cccc1Cl	-10.8	2.0	42.3*	-4.5	0.6	2.8	-2.9
CS(=O)(=O)c1ccc2nc(NC(=O)c3ccc(NS(=O)(=O)c4ccc(F)c(F)c4)cc3)sc2c1	19.2	-24.4	87.1*	15.5	6.8	39.3*	17.1
Cc1cc(C)cc(NC(=O)c2ccc(NC3=NC4CS(=O)(=O)CC4S3)cc2)c1 (stereo not given)	-8.6	-1.6	-3.8	-9.3	1.7	nt	nt
O=C(CSc1n[nH]c(-c2ccncc2)n1)Nc1ccccc1C(F)(F)F	-4.1	-2.5	-1.7	5.6	-6.0	nt	nt
COc1ccc(CC(=O)NCC(=O)Nc2ccccc2Br)cc1	-4.0	-6.6	-21.4	-15.8	1.1	nt	nt
O=C1Nc2ccc(Br)cc2/C1=C/c1ccc(C(=O)O)cc1	1.6	35.3	34.3*	18.2	-0.5	46.3*	3.9
CC(C)(C)n1nnnc1C(c1cccc(C#N)c1)N1CCCc2ccccc21 (stereo not given)	13.2	-4.0	44.1*	1.1	2.3	1.4	0.8
CCCCCCCCC(=O)N/N=C/c1ccccn1	7.5	5.5	-2.0	-2.5	-0.9	nt	nt
O=C(O)C(Cc1ccccc1)N1C(=O)c2cccc3cccc(c23)C1=O (stereo not given)	5.8	7.4	9.3	-0.6	2.7	nt	nt
Nc1nnnn1/N=C/c1ccc(F)cc1	-6.1	-5.8	51.9*	0.2	-0.6	-1.0	-16.5
CC(CC(=O)NCc1ccco1)S(=O)(=O)c1ccc2c(c1)CCN2C(=O)C1CC1 (stereo not given)	3.5	2.7	-3.1	6.7	0.0	nt	nt
COc1ccccc1C(CNC(=O)c1cccc(NS(=O)(=O)c2ccc(C)c(F)c2)c1)N1CCCC1 (stereo not given)	3.7	nt	8.5	-3.7	-6.2	nt	nt
Cc1ccc(-c2cc(C(=O)NCCCN3CCOCC3)c3ccc(Cl)c(C)c3n2)cc1	-6.1	-42.6	34.0*	-11.3	7.5	0.7	-3.6
O=C(OC1CCOC1=O)C1CCN(S(=O)(=O)c2ccc(Cl)c(C(F)(F)F)c2)CC1 (stereo not given)	-7.5	nt	-7.5	-0.7	-4.5	nt	nt
c1ccc(-n2ncc3c(N4CCN(c5ccccn5)CC4)nc(N4CCCCCC4)nc32)cc1	6.4	21.6	40.1*	-0.3	2.5	0.8	-5.4
O=C(COc1ccccc1/C=C\c1[nH]c(=O)[nH]c(=O)c1[N+](=O)[O-])Nc1ccccc1	-5.2	21.3	48.4*	32.2	4.3	71.6*	-0.7
CCOC1=NN(c2ncc(C(F)(F)F)cc2Cl)C(=O)/C1=C/N(C)C	-5.8	-1.3	3.4	2.4	-1.2	nt	nt
Cc1sc(NC(=O)CN2CCOCC2)c(C#N)c1C	-6.5	11.6	-7.7	-5.1	-6.6	nt	nt
O=C(Nc1cccc2ccccc12)NC1CCCCC1O (stereo not given)	-1.9	nt	57.6*	-16.8	-4.3	-4.7	-6.1
CCC(C)Nc1nc2c(c(=O)n(C)c(=O)n2C)n1C (stereo not given)	2.0	0.1	-1.5	-1.1	-1.1	nt	nt
Cc1ccc2nc(-c3ccc(SCC(=O)Nc4nc(C)cs4)nc3)[nH]c2c1	10.4	1.9	48.4*	-4.0	-0.8	-0.7	22.9
O=C(N/N=C\c1cccc([N+](=O)[O-])c1O)C1COc2ccccc2O1 (stereo not given)	3.0	14.4	22.4	-0.8	-7.0	nt	nt
O=C(C[n+]1cc(-c2ccc(Cl)cc2)n2c1CCCCC2)c1ccccc1	-11.4	-27.9	-16.0	-3.6	-2.3	nt	nt
SMILES	EBNA-1 inhibitor	HCV NS3 hel inh	ZTA DNA inh	HCV core dimer	PP1 counter	ZTA inh confirm	EBNA1 counter
c1ccc(C2[C@H]3CN(Cc4cccnc4)[C@H](c4ccccc4)C34CC2(c2ccccc2)C4)cc1 (stereo not given in full)	1.6	nt	0.5	14.1	13.8	nt	nt
CC(=O)c1sc(NC(=O)c2oc3ccc(F)cc3c2C)nc1C	nt	nt	66.9*	nt	13.2	47.0*	7.7
C#CCOCCOCCOCCNc1nc(N2CCN(C(=O)CCCCCCCCCCNC(=O)Cn3cc(C[C@@H](C)O)nn3)CC2)nc(N2CCN(C(=O)CCCCCCCCCCNC(=O)[C@H](CCCN=C(N)N)n3cc(C[C@@H](C)CC)nn3)CC2)n1	13.9	nt	55.7*	9.8	11.3	17.8	-5.9
Cn1nnnc1Sc1ncnc2scc(-c3cc4ccccc4o3)c12	nt	nt	37.7*	nt	4.2	30.1	-9.0
O=C(NCCN1CCOCC1)c1cc2cc(Cl)cc(Cl)c2oc1=O	nt	-0.9	nt	nt	nt	nt	nt
CC12CC3(C)CC(C)(C1)CC(C(=O)NCc1cccnc1)(C2)C3	-4.5	11.7	4.4	-17.4	-5.5	nt	nt
NC1=NC(=O)/C(=C/c2ccc(-c3ccc(S(N)(=O)=O)cc3)o2)S1	10.5	9.8	37.3*	-15.2	0.8	17.6	11.0
NC(=S)N/N=C\c1c2ccccc2cc2ccccc12	3.6	-13.2	12.9	-16.1	0.7	nt	nt
O=C(NCc1ccccc1)C(c1ccco1)N(C(=O)c1csnn1)c1ccccc1 (stereo not given)	-3.6	-0.1	6.7	-0.1	-5.8	nt	nt
O=C1C=C(N2CCOCC2)c2ccccc2C1=O	-4.9	2.1	53.9*	16.6	3.8	68.1*	-11.4
CCCOc1ccc(-c2csc3ncn(Cc4ccc(C(=O)O)cc4)c(=O)c23)cc1	12.2	17.8	42.8*	14.8	2.6	4.8	3.9
OC(CNCCC1C=Nc2ccccc21)Cn1c2ccc(Cl)cc2c2cc(Cl)ccc21 (stereo not given)	5.8	-64.5	52.5*	1.2	17.1*	51.4*	2.6
C#CCOCCOCCOCCNc1nc(N2CCN(C(=O)CCCCCCCCCCNC(=O)Cn3cc(CCCCCN)nn3)CC2)nc(N2CCN(C(=O)CCCCCCCCCCNC(=O)[C@@H](CCC(=O)O)n3cc(CCCCCN)nn3)CC2)n1	3.5	nt	60.8*	-6.7	3.6	3.1	-6.8
COc1cc(NC(=O)COC(C)=O)c(C)cc1[N+](=O)[O-]	4.4	4.5	0.8	2.2	-2.5	nt	nt
COC(=O)c1ccc(CNC(=O)CNC(=O)c2sc3ccccc3c2Cl)cc1	6.4	nt	83.0*	9.4	1.3	69.5*	15.6
COc1cc(C#Cc2c(-c3cncn3C)n(C)c3ccc(-c4ccc(OC)c(OC)c4)cc23)cc(OC)c1	nt	nt	37.8*	nt	-0.1	35.9*	7.3
CCN1CCN(Cc2ccc(NC(=O)c3cc(NC(=O)c4cc5cccc(OC)c5o4)cc(OC)c3)cc2C(F)(F)F)CC1	6.3	nt	36.8*	0.0	6.9	9.5	-6.2
